Screens: PubChem BioAssay, several laboratories
A selection: hits, their analogues and other compounds. The true share with any hit is near 9.2%.
Dynein cargo inh = dynein cargo transport inhibition | 3617.4 mouse cells, GR-EGFP nuclear translocation imaging; test concentration mostly 20 µM; stimulated with dexamethasone, 1 µM; stronger effect = lower value | z-score, hits read low | 220,000 tested, 0.47% active;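 active means plate z-score of nuclear minus cytoplasmic receptor signal below a set negative limit, without overly bright fluorescence or cell loss, cut at about -3.5 in these data, passing the limit was not always enough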;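 further: z-score of nuclear minus cytoplasmic ring GR-EGFP intensity difference per well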
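Buffer or medium: tet-free, stripped-serum medium; Also added: dexamethasone, 1.0 µM final; Technique: high-content fluorescence imaging after fixation; Times: 48 h induction, 1 h compound, 30 min dex at 37 °C; Read-out: per-cell GR-EGFP intensity, nucleus versus surrounding cytoplasmic ring, well-averaged.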
PTEN del growth = growth suppressors of cells with PTEN tumor suppressor deletion; HCT116 PTEN-null viability, CellTiter-Glo, 60 h; stronger effect = lower value; viability, % at 10 µM; 140,000 tested, 1.2% active; AID 827;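 active means viability at or below a set limit, 4 SD under the median of all tested compounds, cut at about 3.7% in these data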;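 further: PTEN knockout HCT116 line with beta catenin targeted HCT116 as companion control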
Autophagy HCS = modulators of autophagy; MEF GFP-LC3 puncta imaging; test concentration mostly 10 µM; 190,000 tested, 0.98% active; AID 463193; calls only at 10 µM (by protocol);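 active means percentage of spot-positive cells more than 3 SD above its plate mean, without a fluorescence outlier flag or 80% toxicity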;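 further: spot-positive cell cutoff set from DMSO-treated cells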
bCat KO growth = beta-catenin-lacking colon tumor cell growth suppression | HCT116 beta-catenin knockout viability, CellTiter-Glo, 60 h; stronger effect = lower value | viability, % at 10 µM | 140,000 tested, 1.5% active | AID 818;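 active means viability at or under a set limit, the compound median less 4 SD, cut at about 6% in these data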;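 further: 0% = Hyamine 1622 control at 20 µM and 100% = untreated cell control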
Lmaj promast = inhibitors of Leishmania major promastigote growth. 200,000 tested, 9% active. inhibition, % at 10 µM. Leishmania major promastigotes, resazurin fluorescence viability; in the data active means inhibition above about 50%;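 further: promastigotes grown with compound for 44 hours at 28 °C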
Active calls of the source: *; i = inactive; · = no result shown; + = active, no number.

SMILES	Dynein cargo inh	PTEN del growth	Autophagy HCS	bCat KO growth	Lmaj promast
CC(C)(C)Nc1nc(NC(C)(C)C)nc(-n2ccnc2)n1	0.39	84	i	91	98*
Cc1ccc(/C=C2\C(=O)Nc3ccccc32)o1	0.29	5	i	9	99*
Cc1ccc(C(CC(N)=O)c2ccco2)cc1 (stereo not drawn)	-0.46	91	i	94	-2
Cc1ccc([N+](=O)[O-])cc1-c1ccc(/C=C(\C#N)c2[nH]nc(N)c2C#N)o1	0.64	65	i	73	75*
N/C(=N\S(=O)(=O)c1ccccc1)c1ccc([N+](=O)[O-])cc1	0.93	84	i	84	-4
CC(=O)N/C(=C\c1ccccc1)C(=O)NCC(=O)O	-0.094	98	i	94	-4
CN(CC(=O)Nc1ccc(S(=O)(=O)N2CCCC2)cc1)Cc1ccc(Cl)cc1Cl	-1.7	72	i	80	86*
C=CCN=C(NC#N)SCc1ccccc1Cl	0.36	80	i	93	-1
CCN(CC)S(=O)(=O)c1ccc(NN=C2CCN(C)CC2)c([N+](=O)[O-])c1	-0.93	·	i	·	81*
CCN1/C(=C\C(=S)Nc2ccccc2)Sc2ccccc21	0.18	·	i	·	-1
Cc1nc2ccccc2nc1N/N=C/c1ccc(O)cc1	0.67	·	·	·	·
CCOC(=O)c1ccc2c(c1)n(CC)c(/C=C/Nc1ccccc1)[n+]2CC	3.3	59	i	65	25
Cc1oc(CC(C)C)cc1C(=O)NCCCC(=O)O	-0.66	·	i	·	-5
Cc1ccc(C)c(NC(=O)Cn2nnc(C(=O)NCc3cccs3)c2N)c1	-0.66	69	i	74	-2
CCC(C)NS(=O)(=O)c1ccc(NC(=O)CCC2CCCCC2)cc1 (stereo not drawn)	-0.0027	96	i	90	-4
Cc1nn(-c2ccccc2)c(=S)c2ccccc12	-0.02	93	i	95	71*
COc1ccccc1C(=O)N1CCN(Cc2ccc3c(c2)OCO3)CC1	1.2	93	i	88	-10
CC1CC(C)CN(C(=S)Nc2ccc(OC(F)F)cc2)C1 (stereo not drawn)	-0.91	94	i	102	85*
Cc1cc2nc(-c3ccc(SCC(=O)N4CCOCC4)nc3)[nH]c2cc1C	0.59	32	i	36	60*
CCOc1ccc(C2=C(C=Nc3c(C)n(C)n(-c4ccccc4)c3=O)C(c3ccc(F)cc3)c3ccccc3O2)cc1 (stereo not drawn)	-0.38	84	i	88	57*
S=C(Nc1ccc(Br)cc1Cl)NN1CCOCC1	0.45	·	i	·	39
CCn1c2ccccc2c2cc(C3C(C#N)=C(N)Oc4n[nH]c(COC)c43)ccc21 (stereo not drawn)	0.39	6	i	2.3*	89*
COc1ccc(-c2sc(NC(=O)c3ccc(C)cc3)nc2-c2ccc([N+](=O)[O-])cc2)cc1	-0.57	81	i	80	0
Cc1ccc(-c2ccnc3nc(-n4cccc4)nn23)o1	1.1	·	i	·	4
CC(C)C(=O)NNC(=O)CSc1nc(C2CCCCC2)nc2ccccc12	0.98	65	i	64	5
SMILES	Dynein cargo inh	PTEN del growth	Autophagy HCS	bCat KO growth	Lmaj promast
COC(=O)C1=C(C)N(c2ccc(C)c(C)c2)/C(=C/c2ccc(O)cc2)C1=O	-1.5	·	i	·	99*
O=C(/C=C/c1ccoc1)c1ccccc1O	-1.7	78	i	78	76*
O=[N+]([O-])c1cccc(-c2noc(-c3ccco3)n2)c1	1.2	·	·	·	·
Cc1ccc(C(C)C)cc1OCCCCN1CCCC1	-0.38	84	i	85	99*
Cn1c(=O)c2c(nc(Oc3ccc(-c4ccccc4)cc3)n2C)n(C)c1=O	-0.015	107	i	104	8
COc1ccc(/C(O)=C/c2nc3ccccc3n(-c3ccccc3)c2=O)cc1	-0.23	70	+	82	-4
Cc1cc(C)nc(NS(=O)(=O)c2ccc(NC(=O)c3cccs3)cc2)n1	-0.23	93	i	81	-3
COC(=O)c1c(C(=O)OC)n(CCCN)c2ccc(C)cc12	-1.7	77	i	73	59*
NC(N)=N/N=C/c1ccc(OCc2ccccc2Cl)cc1	2.4	0.9*	i	0.9*	101*
Cc1cc2oc(=O)cc(CN3CCN(Cc4ccc5c(c4)OCO5)CC3)c2cc1C	-0.19	68	i	79	94*
